Measured values from ChEMBL document CHEMBL5344476, “Development of Hsp90 C-terminal inhibitors with noviomimetics that manifest anti-proliferative activities” (RSC Med Chem, 2024).
Activity calls are given as the source filed them. The rule behind the calls is not given here.

Columns and labels:
[1] = system: PC-3; test: Antiproliferative activity against human PC-3 cells assessed as inhibition of cell growth incubated for 72 hrs by MTS assay; format: functional, cell-based; settings: PC-3, 72 h
Method in brief: (§1)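 Cells were grown at 37°C under 5% CO₂: PC3 in RPMI-1640, MDA-MB-231 in DMEM, and SKBr3 in McCoy's. They were seeded at 2000 cells/well and left for 24 h, then exposed for 72 h to varying concentrations or vehicle (0.5% DMSO final). Viability was read by MTS/PES absorbance at 490 nm relative to control. IC50 came from concentration-response curves; values are means ± SD of two independent experiments.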

[2] = system: SK-BR-3; test: Antiproliferative activity against human SK-BR-3 cells assessed as inhibition of cell growth incubated for 72 hrs by MTS assay; format: functional, cell-based; settings: SK-BR-3, 72 h; method in brief: as §1
[3] = system: MDA-MB-231; test: Antiproliferative activity against human MDA-MB-231 cells assessed as inhibition of cell growth incubated for 72 hrs by MTS assay; format: functional, cell-based; settings: MDA-MB-231, 72 h; method in brief: as §1
[4] = system: SK-BR-3; test: Effect on HSP90 independent beta-actin protein level in human SK-BR-3 cells at 0.1 to 10 uM incubated for 24 hrs by Western blot analysis; format: functional, cell-based; settings: dose 0.1-10 µM
Method in brief: (§2)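 SKBr3 cells were seeded at 700,000/well and grown to ~80% confluency. They were treated for 24 h with compound or vehicle (1% DMSO), then lysed in Triton/SDS buffer with protease and phosphatase inhibitors. Protein (20 ug, BCA-normalized) was run on 10% SDS-PAGE and transferred to PVDF. Blots were probed overnight at 4°C with 1:1000 anti-HER2, Hsp70, Hsp90, Akt, CDK6 or β-actin, then detected by HRP secondary and ECL.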

[5] = biological target: T1, Heat shock protein HSP90 (Homo sapiens) (UniProt P07900+P08238); test: Inhibition of C-terminal HSP90 in human SK-BR-3 cells assessed as reduction in HSR induction with constant Hsp70 level at 0.1 to 10 uM incubated for 24 hrs by Western blot analysis; format: cell-based; settings: dose 0.1-10 µM; method in brief: as §2
[6] = biological target: T1, Heat shock protein HSP90 (Homo sapiens); test: Inhibition of C-terminal HSP90 in human SK-BR-3 cells at 0.1 to 10 uM incubated for 24 hrs by Western blot analysis; settings: dose 0.1-10 µM
[7] = biological target: T1, Heat shock protein HSP90 (Homo sapiens); test: Inhibition of C-terminal HSP90 in human SK-BR-3 cells assessed as HER-2 degradation incubated for 24 hrs by Western blot analysis; format: cell-based; settings: dose 0.1-10 µM; method in brief: as §2
[8] = system: SK-BR-3; test: Antiproliferative activity against human SK-BR-3 cells; format: functional, cell-based
Method in brief: as §1, with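 “They” for “Cells were grown at 37°C under 5% CO₂: PC3 in RPMI-1640, MDA-MB-231 in DMEM, and SKBr3 in McCoy's. They”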

Structure (SMILES) | IC50 [1] [µM] | IC50 [2] [µM] | IC50 [3] [µM] | inhibition [5] | inhibition [6] | inhibition [7] | IC50 [8] [µM] | Activity [4]
CC(=O)NCCc1ccc(OC2CCC(OCc3ccccc3)CC2)cc1-c1cccc(F)c1 (stereo unspecified) |  |  |  |  |  |  | > 50 | 
COc1cccc(-c2cc(C(=O)NCCc3ccc(OC4CCC(OCc5ccccc5)CC4)cc3-c3cccc(F)c3)ccc2OC)c1 (stereo unspecified) | > 50 | > 50 | > 50 |  |  |  |  | 
COc1cccc(-c2cc(C(=O)NCCc3ccc(OC4CCC(C(F)(F)Oc5ccccc5)CC4)cc3-c3cccc(F)c3)ccc2OC)c1 (stereo unspecified) | > 50 | > 50 | > 50 |  |  |  |  | 
CC(C)=CCc1cc(C(=O)NCCc2ccc(OC3CCC(CCc4ccccc4)CC3)cc2-c2cccc(F)c2)ccc1O (stereo unspecified) | > 50 | > 50 | > 50 |  |  |  |  | 
COc1cccc(-c2cc(C(=O)NCCc3ccc(OC4CCOCC4)cc3-c3cccc(F)c3)ccc2OC)c1 | > 50 | > 50 | > 50 |  |  |  |  | 
COc1cccc(-c2cc(C(=O)NCCc3ccc(OC4CCC(SCc5ccccc5)CC4)cc3-c3cccc(F)c3)ccc2OC)c1 (stereo unspecified) | > 50 | > 50 | > 50 |  |  |  |  | 
COc1cccc(-c2cc(C(=O)NCCc3ccc(OC4CCC(C(=O)Oc5ccccc5)CC4)cc3-c3cccc(F)c3)ccc2OC)c1 (stereo unspecified) | > 50 | > 50 | > 50 |  |  |  |  | 
COc1cccc(-c2cc(C(=O)NCCc3ccc(OC4CCCCC4)cc3-c3cccc(F)c3)ccc2OC)c1 | > 50 | > 50 | > 50 |  |  |  |  | 
CC(C)=CCc1cc(C(=O)NCCc2ccc(OC3CCC(SCc4ccccc4)CC3)cc2-c2cccc(F)c2)ccc1O (stereo unspecified) | > 50 | > 50 | > 50 |  |  |  |  | 
COc1cccc(-c2cc(C(=O)NCCc3ccc(OC4CCC(CCc5ccccc5)CC4)cc3-c3cccc(F)c3)ccc2OC)c1 (stereo unspecified) | > 50 | > 50 | > 50 |  |  |  |  | 
COC(=O)C1CCC(Oc2ccc(CCNC(=O)c3ccc(OC)c(-c4cccc(OC)c4)c3)c(-c3cccc(F)c3)c2)CC1 (stereo unspecified) | > 50 | > 50 | > 50 |  |  |  |  | 
COc1cccc(-c2cc(C(=O)NCCc3ccc(OC4CCC(CSc5ccccc5)CC4)cc3-c3cccc(F)c3)ccc2OC)c1 (stereo unspecified) | > 50 | > 50 | > 50 |  |  |  |  | 

Now from value to compound, other results behind:

IC50 [1] [µM] | IC50 [2] [µM] | IC50 [3] [µM] | inhibition [5] | inhibition [6] | inhibition [7] | IC50 [8] [µM] | Structure (SMILES) | Activity [4]
> 50 | > 50 | > 50 |  |  |  |  | COc1cccc(-c2cc(C(=O)NCCc3ccc(OC4CCC(Cc5ccccc5)CC4)cc3-c3cccc(F)c3)ccc2OC)c1 (stereo unspecified) | 
13.5 | 6.6 | 8.46 |  |  |  |  | CCN1CCC(Oc2ccc(CCNC(=O)c3ccc(OC)c(-c4cccc(OC)c4)c3)c(-c3cccc(F)c3)c2)CC1 | 
> 50 | > 50 | > 50 |  |  |  |  | COc1cccc(-c2cc(C(=O)NCCc3ccc(OC4CCC(C(=O)Nc5ccccc5)CC4)cc3-c3cccc(F)c3)ccc2OC)c1 (stereo unspecified) | 
> 50 | > 50 | > 50 |  |  |  |  | COc1cccc(-c2cc(C(=O)NCCc3ccc(OC4CCC(CNc5ccccc5)CC4)cc3-c3cccc(F)c3)ccc2OC)c1 (stereo unspecified) | 
3.08 | 0.9 | 3.29 | Active | Active | Dose-Dependent Effect |  | COc1cccc(-c2cc(C(=O)NCCc3ccc(OC4CCNCC4)cc3-c3cccc(F)c3)ccc2OC)c1 | inactive
> 50 | > 50 | > 50 |  |  |  |  | CNC(=O)C1CCC(Oc2ccc(CCNC(=O)c3ccc(OC)c(-c4cccc(OC)c4)c3)c(-c3cccc(F)c3)c2)CC1 (stereo unspecified) | 
8.07 | 15.3 | 35.1 |  |  |  |  | COc1cccc(-c2cc(C(=O)NCCc3ccc(OCCCB4OC(C)(C)C(C)(C)O4)cc3-c3cccc(F)c3)ccc2OC)c1 | 
> 50 | > 50 | > 50 |  |  |  |  | CCCC1CCC(Oc2ccc(CCNC(=O)c3ccc(OC)c(-c4cccc(OC)c4)c3)c(-c3cccc(F)c3)c2)CC1 (stereo unspecified) | 
> 50 | > 50 | > 50 |  |  |  |  | COc1cccc(-c2cc(C(=O)NCCc3ccc(OC4CCC(COc5ccccc5)CC4)cc3-c3cccc(F)c3)ccc2OC)c1 (stereo unspecified) | 
> 50 | > 50 | > 50 |  |  |  |  | CC(C)=CCc1cc(C(=O)NCCc2ccc(OC3CCC(Cc4ccccc4)CC3)cc2-c2cccc(F)c2)ccc1O (stereo unspecified) | 
> 50 | > 50 | > 50 |  |  |  |  | COc1cccc(-c2cc(C(=O)NCCc3ccc(OC4CCN(Cc5ccccc5)CC4)cc3-c3cccc(F)c3)ccc2OC)c1 | 
13.3 | 21.6 | 36.6 |  |  |  |  | COc1cccc(-c2cc(C(=O)NCCc3ccc(OCCCB(O)O)cc3-c3cccc(F)c3)ccc2OC)c1 | 
6.6 | 3.46 | 4.87 |  |  |  |  | COc1cccc(-c2cc(C(=O)NCCc3ccc(OC4CCN(C)CC4)cc3-c3cccc(F)c3)ccc2OC)c1 | 
13.6 | 6.61 | 9.35 |  |  |  |  | COc1cccc(-c2cc(C(=O)NCCc3ccc(OC4CCN(C(C)C)CC4)cc3-c3cccc(F)c3)ccc2OC)c1 | 
11 | 0.56 | 6.37 |  |  |  |  | CCCN1CCC(Oc2ccc(CCNC(=O)c3ccc(OC)c(-c4cccc(OC)c4)c3)c(-c3cccc(F)c3)c2)CC1 | 
12.7 | 6.43 | 7.35 |  |  |  |  | C=CCN1CCC(Oc2ccc(CCNC(=O)c3ccc(OC)c(-c4cccc(OC)c4)c3)c(-c3cccc(F)c3)c2)CC1 | 
